Laboratory results as given in ChEMBL document CHEMBL1158535, “Thiazole, oxadiazole, and carboxamide derivatives of artemisinin are highly selective and potent inhibitors of Toxoplasma gondii” (J Med Chem, 2010).

system: Toxoplasma gondii; assay: Antiparasitic activity against Toxoplasma gondii 2F infected in HFF cells assessed as beta galactosidase activity after 5 days; assay type: functional, organism-based; conditions: 120 h
Outline: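 HFF monolayers infected with β-galactosidase-expressing T. gondii 2F tachyzoites; compounds from final 320 μM serially diluted 0.5 log10, drug-free parasite control. After 4 days at 37°C/5% CO2, CPRG substrate added and incubated 1 more day. Absorbance 570-650 nm relative to parasite control. IC50 calculated; at least three independent experiments.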

SMILES | IC50 [µM]
CNC(=O)C1=C(C)[C@@H]2CC[C@@H](C)[C@@H]3CC[C@@]4(C)OO[C@@]23[C@H](O1)O4 | 15
CC1=C(c2nc(-c3ccc(C)cc3)cs2)O[C@@H]2O[C@@]3(C)CC[C@H]4[C@H](C)CC[C@@H]1[C@@]24OO3 | 0.35
CC1=C(C(=O)NCc2ccc(F)c(F)c2)O[C@@H]2O[C@@]3(C)CC[C@H]4[C@H](C)CC[C@@H]1[C@@]24OO3 | 0.47
CC1=C(C(=O)NCc2ccccc2)O[C@@H]2O[C@@]3(C)CC[C@H]4[C@H](C)CC[C@@H]1[C@@]24OO3 | 0.67
CO[C@H]1O[C@@H]2O[C@@]3(C)CC[C@H]4[C@H](C)CC[C@@H]([C@H]1C)[C@@]24OO3 [ARTEMETHER] | 0.31
CCc1csc(C2=C(C)[C@@H]3CC[C@@H](C)[C@@H]4CC[C@@]5(C)OO[C@@]34[C@H](O2)O5)n1 | 0.4
CC1=C(C(=O)NCc2cc(F)cc(F)c2)O[C@@H]2O[C@@]3(C)CC[C@H]4[C@H](C)CC[C@@H]1[C@@]24OO3 | 0.36
CC1=C(c2nc(C)no2)O[C@@H]2O[C@@]3(C)CC[C@H]4[C@H](C)CC[C@@H]1[C@@]24OO3 | 0.84
CC1=C(c2nc(-c3ccc(S(C)(=O)=O)cc3)cs2)O[C@@H]2O[C@@]3(C)CC[C@H]4[C@H](C)CC[C@@H]1[C@@]24OO3 | 0.42
CC1=C(C(=O)NCc2ccc(C)cc2)O[C@@H]2O[C@@]3(C)CC[C@H]4[C@H](C)CC[C@@H]1[C@@]24OO3 | 0.51
COc1ccc(-c2csc(C3=C(C)[C@@H]4CC[C@@H](C)[C@@H]5CC[C@@]6(C)OO[C@@]45[C@H](O3)O6)n2)cc1 | 0.75
CSc1ccc(-c2csc(C3=C(C)[C@@H]4CC[C@@H](C)[C@@H]5CC[C@@]6(C)OO[C@@]45[C@H](O3)O6)n2)cc1 | 0.4
COc1cc(Cc2cnc(N)nc2N)cc(OC)c1OC [TRIMETHOPRIM] | 46
CC1=C(C(=O)NCc2ccc(C(F)(F)F)cc2)O[C@@H]2O[C@@]3(C)CC[C@H]4[C@H](C)CC[C@@H]1[C@@]24OO3 | 0.34

system: not listed separately; assay: Cytotoxicity against HFF after 5 days by CellTiter 96 Aqueous One Solution assay; conditions: human, HFF cells; read-out: TD50

SMILES | CC50 at 120 h [µM]
CNC(=O)C1=C(C)[C@@H]2CC[C@@H](C)[C@@H]3CC[C@@]4(C)OO[C@@]23[C@H](O1)O4 | ≥ 320
CC1=C(c2nc(-c3ccc(C)cc3)cs2)O[C@@H]2O[C@@]3(C)CC[C@H]4[C@H](C)CC[C@@H]1[C@@]24OO3 | ≥ 320
CC1=C(C(=O)NCc2ccc(F)c(F)c2)O[C@@H]2O[C@@]3(C)CC[C@H]4[C@H](C)CC[C@@H]1[C@@]24OO3 | 78
CC1=C(C(=O)NCc2ccccc2)O[C@@H]2O[C@@]3(C)CC[C@H]4[C@H](C)CC[C@@H]1[C@@]24OO3 | ≥ 320
CO[C@H]1O[C@@H]2O[C@@]3(C)CC[C@H]4[C@H](C)CC[C@@H]([C@H]1C)[C@@]24OO3 [ARTEMETHER] | ≥ 320
CCc1csc(C2=C(C)[C@@H]3CC[C@@H](C)[C@@H]4CC[C@@]5(C)OO[C@@]34[C@H](O2)O5)n1 | ≥ 320
CC1=C(C(=O)NCc2cc(F)cc(F)c2)O[C@@H]2O[C@@]3(C)CC[C@H]4[C@H](C)CC[C@@H]1[C@@]24OO3 | ≥ 320
CC1=C(c2nc(C)no2)O[C@@H]2O[C@@]3(C)CC[C@H]4[C@H](C)CC[C@@H]1[C@@]24OO3 | ≥ 320
CC1=C(c2nc(-c3ccc(S(C)(=O)=O)cc3)cs2)O[C@@H]2O[C@@]3(C)CC[C@H]4[C@H](C)CC[C@@H]1[C@@]24OO3 | ≥ 320
CC1=C(C(=O)NCc2ccc(C)cc2)O[C@@H]2O[C@@]3(C)CC[C@H]4[C@H](C)CC[C@@H]1[C@@]24OO3 | 169
COc1ccc(-c2csc(C3=C(C)[C@@H]4CC[C@@H](C)[C@@H]5CC[C@@]6(C)OO[C@@]45[C@H](O3)O6)n2)cc1 | 19
CSc1ccc(-c2csc(C3=C(C)[C@@H]4CC[C@@H](C)[C@@H]5CC[C@@]6(C)OO[C@@]45[C@H](O3)O6)n2)cc1 | ≥ 320
COc1cc(Cc2cnc(N)nc2N)cc(OC)c1OC [TRIMETHOPRIM] | ≥ 320
CC1=C(C(=O)NCc2ccc(C(F)(F)F)cc2)O[C@@H]2O[C@@]3(C)CC[C@H]4[C@H](C)CC[C@@H]1[C@@]24OO3 | ≥ 320

system: not listed separately; assay: Therapeutic index, ratio of TD50 for HFF cells to IC50 for Toxoplasma gondii F2; assay type: cell-based; conditions: human, read-out: TI

SMILES | selectivity ratio
CNC(=O)C1=C(C)[C@@H]2CC[C@@H](C)[C@@H]3CC[C@@]4(C)OO[C@@]23[C@H](O1)O4 | 37
CC1=C(c2nc(-c3ccc(C)cc3)cs2)O[C@@H]2O[C@@]3(C)CC[C@H]4[C@H](C)CC[C@@H]1[C@@]24OO3 | 1610
CC1=C(C(=O)NCc2ccc(F)c(F)c2)O[C@@H]2O[C@@]3(C)CC[C@H]4[C@H](C)CC[C@@H]1[C@@]24OO3 | 166
CC1=C(C(=O)NCc2ccccc2)O[C@@H]2O[C@@]3(C)CC[C@H]4[C@H](C)CC[C@@H]1[C@@]24OO3 | 839
CO[C@H]1O[C@@H]2O[C@@]3(C)CC[C@H]4[C@H](C)CC[C@@H]([C@H]1C)[C@@]24OO3 [ARTEMETHER] | 1810
CCc1csc(C2=C(C)[C@@H]3CC[C@@H](C)[C@@H]4CC[C@@]5(C)OO[C@@]34[C@H](O2)O5)n1 | 1410
CC1=C(C(=O)NCc2cc(F)cc(F)c2)O[C@@H]2O[C@@]3(C)CC[C@H]4[C@H](C)CC[C@@H]1[C@@]24OO3 | 1560
CC1=C(c2nc(C)no2)O[C@@H]2O[C@@]3(C)CC[C@H]4[C@H](C)CC[C@@H]1[C@@]24OO3 | 669
CC1=C(c2nc(-c3ccc(S(C)(=O)=O)cc3)cs2)O[C@@H]2O[C@@]3(C)CC[C@H]4[C@H](C)CC[C@@H]1[C@@]24OO3 | 1340
CC1=C(C(=O)NCc2ccc(C)cc2)O[C@@H]2O[C@@]3(C)CC[C@H]4[C@H](C)CC[C@@H]1[C@@]24OO3 | 331
COc1ccc(-c2csc(C3=C(C)[C@@H]4CC[C@@H](C)[C@@H]5CC[C@@]6(C)OO[C@@]45[C@H](O3)O6)n2)cc1 | 25
CSc1ccc(-c2csc(C3=C(C)[C@@H]4CC[C@@H](C)[C@@H]5CC[C@@]6(C)OO[C@@]45[C@H](O3)O6)n2)cc1 | 1410
COc1cc(Cc2cnc(N)nc2N)cc(OC)c1OC [TRIMETHOPRIM] | 12
CC1=C(C(=O)NCc2ccc(C(F)(F)F)cc2)O[C@@H]2O[C@@]3(C)CC[C@H]4[C@H](C)CC[C@@H]1[C@@]24OO3 | 1650
